{"data": "Published values collected from several papers", "target": "D(1A) dopamine receptor (DRD1, Homo sapiens, UniProt P21728)"}
{"Structure (SMILES)": "COc1ccc(S(=O)(=O)N2CCCCC2)cc1C", "test": "ligand displacement, radioligand", "conditions": "10 µM", "quantity": "inhibition", "value": "< 30%"}
{"Structure (SMILES)": "c1ccc(C(NCCNC(c2ccccc2)c2ccccc2)c2ccccc2)cc1", "test": "cell-free assay", "conditions": "10 µM", "quantity": "inhibition", "value": "24%"}
{"Structure (SMILES)": "Cn1cncc1[C@@](O)(COc1ccc(C#N)cc1-c1ccc(OC(F)(F)F)cc1)c1ccc(C#N)cc1", "test": "ligand displacement", "conditions": "10 µM", "quantity": "inhibition", "value": "19%"}
{"Structure (SMILES)": "Clc1ccc2c(C3CCN(CCc4c[nH]c5ccccc45)CC3)c[nH]c2c1", "test": "ligand displacement, radioligand", "conditions": "10 µM", "quantity": "inhibition", "value": "100%"}
{"Structure (SMILES)": "C[C@H](C(=O)N[C@H]1COc2ccccc2[C@@H]1S(C)(=O)=O)c1ccc(F)cc1", "test": "cell-free assay", "conditions": "10 µM", "quantity": "inhibition", "value": "-6%"}
{"Structure (SMILES)": "Cc1c(N2CCNCC2)nc2ccc(Br)cc2c1C(=O)NC[C@H](CCC(=O)O)c1ccccc1Cl", "test": "ligand displacement", "conditions": "10 µM", "quantity": "inhibition", "value": "31.6%"}
{"Structure (SMILES)": "COCc1c(-c2cc3cc(C)cc(OC)c3s2)c2c(N)ncnn2c1CN1CCNC(=O)C1", "test": "ligand displacement, radioligand", "conditions": "10 µM", "quantity": "inhibition", "value": "10%"}
{"Structure (SMILES)": "CC(Cc1ccccc1)NCCn1cnc2c1c(=O)n(C)c(=O)n2C (stereo not drawn)", "test": "ligand displacement, radioligand", "conditions": "10 µM", "quantity": "inhibition", "value": "8%"}
{"Structure (SMILES)": "Nc1ncc(-c2nc(N3CCOCC3)nc(N3CCOCC3)n2)c(C(F)F)n1", "test": "cell-free assay, radioligand", "conditions": "10 µM", "quantity": "remaining signal", "value": "90.9%"}
{"Structure (SMILES)": "CN(CCN1CCC(OC(=O)Nc2ccccc2-c2ccccc2)CC1)C(=O)c1ccc(CN2CCC(C(N)=O)CC2)cc1", "test": "ligand displacement, radioligand", "conditions": "1 µM", "quantity": "inhibition", "value": "1%"}
{"Structure (SMILES)": "CCN(CC)CCCC[C@H](NC(=O)[C@H](CC(C)C)NC(=O)[C@H](C)NC(=O)[C@H](Cc1ccccc1)NC(=O)c1ccc(C(C)(C)C)cc1)C(=O)N[C@@H](CO)C(=O)OC", "test": "ligand displacement, radioligand", "conditions": "10 µM", "quantity": "inhibition", "value": "4%"}
{"Structure (SMILES)": "CC(C)N1CCC[C@H]1CNC(=O)c1cn(C2CCCC2)c(=O)c2c1c1ccccc1n2C", "test": "ligand displacement, radioligand", "conditions": "10 µM", "quantity": "inhibition", "value": "5%"}
